Measured values reported in ChEMBL document CHEMBL3286113, “New potent antibacterial oxazolidinone (MRX-I) with an improved class safety profile” (J Med Chem, 2014).
Converted amounts (≈) assume the structure as drawn.

Columns and labels:
[1] = Cmax in fasted human at 300 mg, po administered as single dose; assay type: ADME, organism-based; set-up: dose 300 mg, route oral; settings: in vivo
Method in brief: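 Healthy volunteers (12; six of each sex) in a three-period Latin-square crossover. Each received single oral doses of 300, 600 and 900 mg under fasting conditions, with a 1-week washout between doses. Parameters from a noncompartmental model.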

[2] = Tmax in female rat at 15 mg/kg, po; assay type: ADME, organism-based; set-up: dose 15 mg/kg, route oral; settings: in vivo
Method in brief: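 Male and female rats received single oral doses of 5, 15 or 45 mg/kg, with 5 mg/kg iv as a reference arm. Tmax was read from the plasma concentration–time profile for each gender.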

Staphylococcus aureus [3] = assay: Antibacterial activity against methicillin-sensitive Staphylococcus aureus ATCC 29213 in po dosed mouse systemic infection model; assay type: functional; settings: ATCC 29213, po
Enterococcus = assay: Bacteriostatic activity against vancomycin-sensitive Enterococcus; assay type: functional
[4] = Cmax in male rat at 5 mg/kg, po; assay type: ADME, organism-based; set-up: dose 5 mg/kg, route oral; settings: in vivo
Homo sapiens [5] = assay: Toxicity in human at 600 to 800 mg, po administered as single dose with meal on day 1 and day 15 followed by bid with meal on day 2 to day 14 measured during compound treatment; assay type: organism-based; settings: in vivo
Enterococcus faecalis = assay: Antibacterial activity against vancomycin-resistant Enterococcus faecalis isolate EFL 4041; assay type: functional
Rattus norvegicus [6] = assay: Toxicity in female rat assessed as effect on mean corpuscular volume at 100 mg/kg/day, po bid administered for 4 weeks (reference value: 53.72 fL); assay type: organism-based; set-up: route oral; settings: in vivo, 672 h
Rattus norvegicus [7] = assay: Toxicity in female rat assessed as effect on neutrophil count at 200 to 300 mg/kg/day, po bid administered for 4 weeks (reference value: 22.4%); assay type: organism-based; set-up: route oral; settings: in vivo, 672 h
Streptococcus pneumoniae [8] = assay: Antibacterial activity against penicillin intermediate-sensitive Streptococcus pneumoniae ATCC 49619 clinical isolate in po dosed mouse systemic infection model; assay type: functional; settings: ATCC 49619, po
Staphylococcus aureus [9] = assay: Antibacterial activity against Staphylococcus aureus measured after 4 serial passages; assay type: functional
[10] = tested on: Staphylococcus epidermidis; assay: Antibacterial activity against methicillin-resistant Staphylococcus epidermidis; assay type: functional
[11] = Cmax in human at 600 mg, po administered as single dose with meal measured on day 1; assay type: ADME, organism-based; set-up: dose 600 mg, route oral; settings: in vivo
Method in brief: (§1)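 Randomized, double-blind, placebo-controlled multiple-dose study in 32 healthy subjects, half male and half female. Each dose was taken with a meal, at 600 or 800 mg, 28 doses over 15 days. A single dose on days 1 and 15 gave full PK; BID (Q12h) dosing ran on days 2–14.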

Rattus norvegicus [12] = assay: Toxicity in female rat assessed as effect on reticulocyte count at 20 mg/kg/day, po bid administered for 4 weeks (reference value: 1.48%); assay type: organism-based; set-up: route oral; settings: in vivo, 672 h
[13] = AUC (0 to t) in male rat at 5 mg/kg, po; assay type: ADME, organism-based; set-up: dose 5 mg/kg, route oral; settings: plasma
Method in brief: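 Rat PK by gender, with single oral doses of 5, 15 and 45 mg/kg and an iv dose of 5 mg/kg. Tmax, Cmax, T1/2 and AUC0−t were reported per gender.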

Streptococcus pneumoniae [14] = assay: Antibacterial activity against penicillin-sensitive Streptococcus pneumoniae isolate 0806 in po dosed mouse systemic infection model; assay type: functional; settings: isolate 0806, po
Rattus norvegicus [15] = assay: Toxicity in female rat assessed as effect on hemoglobin level at 20 mg/kg/day, po bid administered for 4 weeks (reference value: 141.8 g/L); assay type: organism-based; set-up: route oral; settings: in vivo, 672 h
[16] = AUC (0 to 24 hrs) in female rat at 100 mg/kg/day, po bid administered for 4 weeks; assay type: ADME, organism-based; set-up: time < 24 hr, dose 100 mg/kg/day, route oral; settings: plasma
Method in brief: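 Repeat-dose toxicity study in rats (10/gender/group) dosed orally twice daily for 4 weeks, then a 4-week recovery period; the top dose was raised from 200 to 300 mg/kg/day on day 15. Blood was taken on days 1, 14 and 28 for toxicokinetics, and AUC0−24 was reported for females.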

Homo sapiens [17] = assay: Drug uptake in human at 600 to 800 mg, po administered as single dose with meal measured on day 1 and day 15; assay type: ADME, organism-based; settings: in vivo; method in brief: as §1
MAO-A = MAO-A (Homo sapiens, UniProt P21397); assay: Ratio of compound IC50 to linezolid IC50 for MAO-A (unknown origin) by fluorescence plate reader analysis; assay type: ADME
Streptococcus pneumoniae [18] = assay: Antibacterial activity against penicillin-sensitive Streptococcus pneumoniae isolate 0806; assay type: functional
Staphylococcus aureus [19] = assay: Antibacterial activity against Staphylococcus aureus; assay type: functional
Rattus norvegicus [20] = assay: Toxicity in female rat assessed as effect on hematocrit level at 200 to 300 mg/kg/day, po bid administered for 4 weeks (reference value: 39.08%); assay type: organism-based; set-up: route oral; settings: in vivo, 672 h
Rattus norvegicus [21] = assay: Toxicity in female rat assessed as effect on WBC count at 100 mg/kg/day, po bid administered for 4 weeks (reference value: 3.66 x 10^9/L); assay type: organism-based; set-up: route oral; settings: in vivo, 672 h
Cytochrome P450 1A2 = Cytochrome P450 1A2 (Homo sapiens, UniProt P05177); assay: Inhibition of CYP1A2 (unknown origin) at 1 to 200 uM; assay type: ADME
Rattus norvegicus [22] = assay: Toxicity in female rat assessed as effect on lymphocyte count at 20 mg/kg/day, po bid administered for 4 weeks (reference value: 74.8%); assay type: organism-based; set-up: route oral; settings: in vivo, 672 h
[23] = Oral bioavailability in rat; assay type: ADME, organism-based; settings: in vivo
[24] = Tmax in human at 600 mg, po administered as single dose with meal measured on day 1; assay type: ADME, organism-based; settings: in vivo
Method in brief: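 Randomized, double-blind, placebo-controlled multiple-dose study in 32 healthy subjects, half male and half female. Dosing was 600 or 800 mg orally with a meal, 28 doses over 15 days. A single dose was given on days 1 and 15 for full PK, with Q12h (BID) dosing on days 2−14.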

Chain of MAO-A (P21397 whole entry): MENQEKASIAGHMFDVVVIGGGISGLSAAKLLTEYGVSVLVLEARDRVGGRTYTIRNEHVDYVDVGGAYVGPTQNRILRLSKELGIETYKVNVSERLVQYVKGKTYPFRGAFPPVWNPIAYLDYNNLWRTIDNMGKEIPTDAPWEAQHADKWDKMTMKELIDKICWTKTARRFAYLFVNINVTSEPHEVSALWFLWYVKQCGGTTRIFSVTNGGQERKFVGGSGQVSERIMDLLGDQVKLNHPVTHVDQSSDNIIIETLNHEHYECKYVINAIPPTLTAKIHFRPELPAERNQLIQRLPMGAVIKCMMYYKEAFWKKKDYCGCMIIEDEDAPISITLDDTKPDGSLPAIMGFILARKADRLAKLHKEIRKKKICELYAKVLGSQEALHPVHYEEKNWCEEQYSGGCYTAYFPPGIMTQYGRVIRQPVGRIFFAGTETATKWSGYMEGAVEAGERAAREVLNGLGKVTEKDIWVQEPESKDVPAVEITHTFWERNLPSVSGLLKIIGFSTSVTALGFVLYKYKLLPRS
Chain of Cytochrome P450 1A2 (P05177 whole entry): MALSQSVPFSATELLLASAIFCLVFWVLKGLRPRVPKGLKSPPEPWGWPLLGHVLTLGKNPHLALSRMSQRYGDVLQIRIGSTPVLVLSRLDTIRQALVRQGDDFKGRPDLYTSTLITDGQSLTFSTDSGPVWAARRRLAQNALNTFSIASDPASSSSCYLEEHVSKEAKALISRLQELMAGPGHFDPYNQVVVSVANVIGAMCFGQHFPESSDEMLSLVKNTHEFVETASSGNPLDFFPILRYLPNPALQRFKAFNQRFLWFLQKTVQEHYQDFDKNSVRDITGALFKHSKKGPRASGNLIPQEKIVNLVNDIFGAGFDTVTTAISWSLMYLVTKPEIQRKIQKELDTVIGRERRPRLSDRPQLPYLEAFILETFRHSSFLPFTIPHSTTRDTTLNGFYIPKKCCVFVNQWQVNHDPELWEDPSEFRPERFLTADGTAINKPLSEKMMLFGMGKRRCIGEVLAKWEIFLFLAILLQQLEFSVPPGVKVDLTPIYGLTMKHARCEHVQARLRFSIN

## O=C1C=CN(c2c(F)cc(N3C[C@H](CNc4ccon4)OC3=O)c(F)c2F)CC1 [CONTEZOLID]
[1]
  Cmax: 8070 ng/mL
[2]
  Tmax: 70.2 min
Staphylococcus aureus [3]
  ED50: 8 mg/kg
Enterococcus
  MIC50: 1 µg/mL (≈ 2.45 µM)
  MIC90: 1 µg/mL (≈ 2.45 µM)
[4]
  Cmax: 4600 ng/mL
Homo sapiens [5]
  Activity: Non-toxic
Enterococcus faecalis
  MIC: 1 µg/mL (≈ 2.45 µM)
Rattus norvegicus [6]
  Activity: 54.78 fL
Rattus norvegicus [7]
  Activity: 26.4%
Streptococcus pneumoniae [8]
  ED50: 8.1 mg/kg
Staphylococcus aureus [9]
  MIC: 2 µg/mL (≈ 4.9 µM)
[10]
  MIC50: 0.25 µg/mL (≈ 0.612 µM)
  MIC90: 0.5 µg/mL (≈ 1.22 µM)
[11]
  Cmax: 20300 ng/mL
Rattus norvegicus [12]
  Activity: 1.3%
[13]
  AUC(0-t): 10.2 µg·h/mL
Streptococcus pneumoniae [14]
  ED50: 22 mg/kg
Rattus norvegicus [15]
  Activity: 137.8 g/L
[16]
  AUC at 24 h: 319 µg·h/mL
Homo sapiens [17]
  Drug uptake: Not Active
MAO-A
  selectivity ratio: 5.2
Streptococcus pneumoniae [18]
  MIC: 2 µg/mL (≈ 4.9 µM)
Staphylococcus aureus [19]
  MIC: 2 µg/mL (≈ 4.9 µM)
Rattus norvegicus [20]
  Activity: 30.6%
Rattus norvegicus [21]
  Activity: 3.14 ×10⁹ /L
Cytochrome P450 1A2
  inhibition (INH): Not Active
Rattus norvegicus [22]
  Activity: 83.4%
[23]
  bioavailability: 109%
[24]
  Tmax: 39 min
